Here are results for four compounds from ChEMBL document CHEMBL3286178, “Cell membrane mediated (-)-epicatechin effects on upstream endothelial cell signaling: evidence for a surface receptor” (Bioorg Med Chem Lett, 2014).

Assay [1] in a line: Binding affinity to rat brain cell membrane. The assay is classed as cell membranes.
The species named for assay [2] is Homo sapiens. As to the kind of experiment: Induction of PI3K phosphorylation in calcium free HCAEC at 100 nM after 10 mins incubation by Western blot analysis. In a few lines:
(§1)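 Ca2+-free human coronary artery endothelial cells treated 10 min with 100 nM free or dextran-conjugated compound (conjugate dose expressed as equivalent bound compound); phospho-PI3K, phospho-PDK1, phospho-AKT, phospho-eNOS (Ser1177, Ser615) and PIP3 assessed, with or without PI3K inhibitor wortmannin; Western blots representative of three independent experiments.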
A general note: A western blot detects proteins with antibodies after separation by electrophoresis.

The species named for assay [3] is Homo sapiens. As to the kind of experiment: Induction of PIP3 level in calcium free HCAEC at 100 nM after 10 mins incubation by Western blot analysis. The assay is classed as functional. In a few lines:
as §1

For assay [4], the species on record is Homo sapiens. The experiment in a line: Induction of PI3K phosphorylation in calcium free HCAEC at 100 nM after 10 mins incubation by Western blot analysis in presence of wortmannin. In a few lines: as §1
Assay [5] is filed under the species Homo sapiens. As to the kind of experiment: Induction of PIP3 level in calcium free HCAEC at 100 nM after 10 mins incubation by Western blot analysis in presence of wortmannin. It counts as functional. In a few lines: as §1
The species named for assay [6] is Homo sapiens. As to the kind of experiment: Induction of PI3K in calcium free HCAEC assessed as PDK1 phosphorylation at 100 nM after 10 mins incubation by Western blot analysis. In a few lines: as §1
The species entered for assay [7] is Homo sapiens. The experiment in a line: Induction of PI3K in calcium free HCAEC assessed as PDK1 phosphorylation at 100 nM after 10 mins incubation by Western blot analysis in presence of wortmannin. In a few lines:
as §1

The species entered for assay [8] is Homo sapiens. The experiment in a line: Induction of PI3K in calcium free HCAEC assessed as Akt phosphorylation at 100 nM after 10 mins incubation by Western blot analysis. In a few lines:
as §1

For assay [9], the species on record is Homo sapiens. As to the kind of experiment: Induction of PI3K in calcium free HCAEC assessed as Akt phosphorylation at 100 nM after 10 mins incubation by Western blot analysis in presence of wortmannin. In a few lines: as §1
Assay [10] deals with T1, Nitric oxide synthase 3 (Homo sapiens) (UniProt P29474).
T1 sequence (whole entry): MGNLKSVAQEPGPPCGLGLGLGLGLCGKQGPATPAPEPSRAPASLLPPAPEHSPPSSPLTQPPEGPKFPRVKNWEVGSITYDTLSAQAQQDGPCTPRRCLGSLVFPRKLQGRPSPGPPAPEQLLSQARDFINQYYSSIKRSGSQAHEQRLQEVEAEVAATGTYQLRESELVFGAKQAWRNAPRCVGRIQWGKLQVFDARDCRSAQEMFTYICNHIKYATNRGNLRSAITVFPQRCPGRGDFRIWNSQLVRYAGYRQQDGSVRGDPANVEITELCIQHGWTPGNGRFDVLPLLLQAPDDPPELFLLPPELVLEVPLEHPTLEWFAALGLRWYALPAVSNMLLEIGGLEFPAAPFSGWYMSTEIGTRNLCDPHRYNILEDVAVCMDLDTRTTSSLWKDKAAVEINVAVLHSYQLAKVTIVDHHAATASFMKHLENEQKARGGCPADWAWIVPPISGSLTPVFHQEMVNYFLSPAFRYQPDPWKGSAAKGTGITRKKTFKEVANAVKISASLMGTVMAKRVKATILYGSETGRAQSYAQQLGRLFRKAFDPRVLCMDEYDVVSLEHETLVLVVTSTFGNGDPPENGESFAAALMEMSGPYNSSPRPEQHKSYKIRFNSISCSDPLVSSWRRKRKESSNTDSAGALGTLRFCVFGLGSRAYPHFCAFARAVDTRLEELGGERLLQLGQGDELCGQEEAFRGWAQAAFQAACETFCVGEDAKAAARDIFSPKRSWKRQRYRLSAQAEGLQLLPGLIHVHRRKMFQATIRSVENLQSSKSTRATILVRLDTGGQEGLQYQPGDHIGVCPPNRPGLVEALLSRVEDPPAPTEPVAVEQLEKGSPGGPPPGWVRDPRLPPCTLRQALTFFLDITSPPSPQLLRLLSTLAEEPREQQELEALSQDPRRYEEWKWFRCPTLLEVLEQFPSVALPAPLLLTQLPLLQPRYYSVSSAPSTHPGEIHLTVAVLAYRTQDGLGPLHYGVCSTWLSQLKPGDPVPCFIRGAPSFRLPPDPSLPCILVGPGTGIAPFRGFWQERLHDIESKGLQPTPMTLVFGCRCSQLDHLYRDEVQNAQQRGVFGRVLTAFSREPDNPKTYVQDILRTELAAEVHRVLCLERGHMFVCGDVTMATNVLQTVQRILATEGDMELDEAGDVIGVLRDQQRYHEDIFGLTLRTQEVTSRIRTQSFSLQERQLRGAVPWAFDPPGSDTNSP
The experiment in a line: Induction of eNOS activation in calcium free HCAEC assessed as phosphorylation at serine 1177 at 100 nM after 10 mins incubation. In a few lines:
as §1

For assay [11], the target named is T1, Nitric oxide synthase 3 (Homo sapiens). As to the kind of experiment: Induction of eNOS activation in calcium free HCAEC assessed as phosphorylation at serine 615 at 100 nM after 10 mins incubation. In a few lines: as §1
For assay [12] the target is unchanged. The experiment in a line: Induction of eNOS activation in calcium free HCAEC assessed as phosphorylation at serine 1177 at 100 nM after 10 mins incubation in presence of wortmannin. In a few lines:
as §1

The target is the same in assay [13]. As to the kind of experiment: Induction of eNOS activation in calcium free HCAEC assessed as phosphorylation at serine 615 at 100 nM after 10 mins incubation in presence of wortmannin. In a few lines:
as §1

Assay [14] is filed under the species Homo sapiens. As to the kind of experiment: Effect on eNOS phosphorylation at Thr 495 in calcium free HCAEC at 100 nM after 10 mins incubation. The assay is classed as functional.
For another assay, the system named is brain. The experiment in a line: Binding affinity to rat brain cell membrane at 10 uM.

The Ki is the equilibrium dissociation constant of an inhibitor or competing ligand from its target. Read a low Ki as tighter binding.

Active and inactive are the calls of the source. The rule behind the calls is not given here.

In assay [1], `O=C(O[C@@H]1Cc2c(O)cc(O)cc2O[C@@H]1c1cc(O)c(O)c(O)c1)c1cc(O)c(O)c(O)c1` [EPIGALOCATECHIN GALLATE] showed a Ki of 25 nM.
In the case of `Oc1cc(O)c2c(c1)O[C@H](c1ccc(O)c(O)c1)[C@H](O)C2`, the outcome (in the assay filed under Homo sapiens [2]; in the assay listed under Homo sapiens [3]; in the assay listed under Homo sapiens [6]; in the assay listed under Homo sapiens [8]; in assay [10]; in assay [11]) was Active. Further, the outcome (in the assay listed under Homo sapiens [4]; in the assay filed under Homo sapiens [5]; in the assay filed under Homo sapiens [7]; in the assay filed under Homo sapiens [9]; in assay [12]; in [13]) was inactive. The outcome in the assay filed under Homo sapiens [14] and with brain was inactive.
Consider `O=C(O[C@@H]1Cc2c(O)cc(O)cc2O[C@@H]1c1ccc(O)c(O)c1)c1cc(O)c(O)c(O)c1` [EPICATECHIN GALLATE], for which affinity in [1] was put at a Ki of 25 nM.
In the case of `Oc1ccc(/C=C/c2cc(O)cc(O)c2)cc1` [RESVERATROL], the Ki in assay [1] is 102 nM.
